Assay results as given in PMC3139708 (Nature chemical biology, 2011).
“Also recorded” adds a separate entry of the source. Where a SMILES comes first, the peptide text is derived from it. [ ]: non-standard residue; d: D form. βAla = NCCC(=O)O

What was measured:
[1] = test system: YFP-LID; test: Shield-dependent degradation of YFP-LID in NIH3T3 cells, flow cytometry; format: cell-based
Procedure, shortened: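 NIH3T3 cells were stably retrovirally transduced with YFP-FKBP(F36V) plus the 19-residue C-terminal peptide, with IRES-HcRed as infection marker. They were plated at 1 × 10⁵ per well and given vehicle or Shield-1 (1 pM–1 μM, or 1 μM for 24 h), then trypsinised. YFP was read by flow cytometry (typically 10,000 events) against untransduced-cell autofluorescence. Error bars are s.d. from at least two experiments.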

[2] = test system: YFP-LID; test: Time course of YFP-LID degradation and recovery in NIH3T3 cells, flow cytometry; format: cell-based; conditions: NIH3T3, absence of cycloheximide
Procedure, shortened: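 Stably transduced NIH3T3 cells expressing YFP-LID were plated at 1 × 10⁵ cells/well. For degradation, Shield-1 was added and cells were sampled at various times. For recovery, Shield-1 was removed by changing to fresh growth medium containing 5 μM recombinant FKBP(F36V) at set times before analysis. YFP was read by flow cytometry, and the maximum fluorescence was set to 100%.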

[3] = test system: YFP-LID fusion proteins in HeLa cells; test: YFP-LID degradation in transiently transfected HeLa cells; format: cell-based; conditions: 24 hours Shield-1
[4] = test system: YFP-LID fusion proteins in U2OS cells; test: YFP-LID degradation in transiently transfected U2OS cells; format: cell-based; conditions: 24 hours Shield-1
[5] = test system: YFP; test: Stability of YFP fused directly to the 19-residue peptide or its truncations; format: cell-based; conditions: 1 μM Shield-1, 24 h, flow cytometry
Procedure, shortened: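 The 19-residue peptide was fused directly to YFP, without FKBP, and stably transduced into NIH3T3 cells by retrovirus. Cells were plated at 1 × 10⁵ per well, treated with vehicle or 1 μM Shield-1 for 24 h, trypsinised and analysed by flow cytometry (typically 10,000 events). Error bars are s.d. from at least two experiments.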

[6] = test system: transcription factors fused to LID (Oct4, Klf4, Sox2, Myc, Lin28, Nanog); format: cell-based, human; Nanog mouse; conditions: 2 μM Shield-1, 24 h, NIH3T3, immunoblot
Procedure, shortened: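 LID was fused to the C-terminus of each of six transcription factors. Each was retrovirally transduced into NIH3T3 cells separately (4 μg/mL polybrene, 4 h, 37 °C; 24–36 h integration) in DMEM with 10% donor bovine serum. Cells got vehicle or 2 μM Shield-1 for 24 h. Lysates were immunoblotted with anti-Oct4, anti-Klf4, anti-HA (Sox2, Myc, Lin28) or anti-Flag (Nanog). α-Tubulin was the loading control; untransduced cells were the reference.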

[7] = test system: Oct4-LID; test: Reprogramming of MEFs; format: cell-based, murine embryonic fibroblasts; conditions: 2 μM Shield-1 from day 3 post-infection
Procedure, shortened: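 Fibroblasts came from transgenic mice carrying GFP driven by the Oct4 promoter. They were retrovirally transduced with Sox2, Myc, Klf4 and Oct4-LID, with untagged Oct4 as comparison. Vehicle or 2 μM Shield-1 was added on day 3 post-infection, and alkaline phosphatase staining was done on day 14. GFP-positive cells were moved to fresh feeder layer on day 19 and stained with APC anti-SSEA-1 on day 24.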

[8] = test system: actin-GFP-LID; test: Depletion of β-actin-AcGFP-LID in NIH3T3 cells, fluorescence microscopy; format: cell-based, human; conditions: 2 μM Shield-1, 24 hours
Procedure, shortened: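 NIH3T3 fibroblasts were retrovirally co-transduced (4 μg/mL polybrene, 4 h, 37 °C; then 24–36 h in growth medium) with human β-actin fused to Aequorea coerulescens GFP plus LID, and with β-actin-mCherry to mark microfilaments. Cells were cultured ± Shield-1, and green and red actin filaments were imaged by epifluorescence microscopy with a 40x objective.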

[9] = test system: YFP-LID; test: Simultaneous use of LID and DD systems in NIH3T3 cells: YFP-LID; format: cell-based; conditions: various concentrations of Shield-1, 24 h, flow cytometry and microscopy
Procedure, shortened: (§1)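 NIH3T3 cells stably co-transduced with YFP-LID and DD-mCherry were plated at 1 × 10⁵ cells/well. They were exposed to a range of Shield-1 concentrations for 24 h, then detached with trypsin-EDTA. YFP and mCherry were read in their respective channels by flow cytometry (typically 10,000 events) and by epifluorescence microscopy.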

[10] = test system: DD-mCherry; test: Simultaneous use of LID and DD systems in NIH3T3 cells: DD-mCherry; format: cell-based; conditions: various concentrations of Shield-1, 24 h, flow cytometry and microscopy
Procedure, shortened: as §1

[11] = test system: YFP-FKBP(F36V)-degron-LPLPLP fusions (CL1, CyclinB, encephalomyocarditis virus degron); format: cell-based; conditions: NIH3T3, flow cytometry
[12] = target: FKBP domain; conditions: ref [18],[26]; cited from earlier work
[13] = test system: FKBP; conditions: relative to Shield-1; ref [19]; cited from earlier work
[14] = target: FKBP(F36V) (Homo sapiens, UniProt P62942, F37V); test: Fluorescence polarization competition binding against Fl-SLF; conditions: polarization signal; Fl-SLF 1 nM, FKBP(F36V) 100 nM
FKBP(F36V), sequence (P62942 whole entry F37V): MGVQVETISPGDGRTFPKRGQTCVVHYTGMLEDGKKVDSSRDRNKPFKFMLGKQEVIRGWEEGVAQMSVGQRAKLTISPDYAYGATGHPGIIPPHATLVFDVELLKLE
Procedure, shortened: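 Purified FKBP(F36V) and fluorescent Shield-1 analog Fl-SLF were held at fixed concentrations and incubated with a titration of synthetic test peptide. Tracer displacement was read as the decrease in fluorescence polarization.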

CC[C@H](C(=O)N1CCCC[C@H]1C(=O)O[C@H](CCc1ccc(OC)c(OC)c1)c1cccc(OCCN2CCOCC2)c1)c1cc(OC)c(OC)c(OC)c1 [Shield-1]
YFP fluorescence levels in Shield-treated cells above the background autofluorescence ([1]; relative to untransduced NIH3T3 cells, flow cytometry): 10-20% | time for YFP levels to be reduced 50% upon addition of Shield-1 [2]: 45 min | degradation of YFP-LID fusion proteins [3]: could be degraded in transient transfected HeLa and U2OS cells | degradation of YFP-LID fusion proteins [4]: could be degraded in transient transfected HeLa and U2OS cells | effect of Shield-1 on the stability of YFP-19mer [5]: this instability is not affected by Shield-1; also recorded: no effect on the stability of this fusion | degradation of LID-fused transcription factors [6]: all degraded in a Shield-1 dependent manner | reprogramming to iPS cells of cells expressing Oct4-LID in the presence of Shield-1 [7]: unable to undergo reprogramming to iPS cells | GFP fluorescence of β-actin-GFP-LID after Shield-1 [8]: GFP fluorescence was absent | YFP-LID level [9]: dose-dependent depletion of YFP-LID | mCherry (DD-mCherry) level [10]: simultaneous stabilization of mCherry | stability of YFP-FKBP-degron-LPLPLP fusions with Shield-1 [11]: an increase in fluorescence was observed | affinity for the FKBP domain [12]: sub-nanomolar

CCC(CC)NC(=O)N1CCCC[C@H]1C(=O)O[C@H](CCc1ccc(OC)c(OC)c1)c1cccc(OCCN2CCOCC2)c1 [Shield-2]
destabilization of the LID domain ([1]; NIH3T3 cells, compared with Shield-1): can also destabilize the LID domain although with slightly reduced potency | binding potency for FKBP [13]: less potent binding ligand for FKBP

CC(C)C[C@H](NC(=O)[C@H](CC(C)C)NC(=O)[C@@H](NC(=O)[C@@H](NC(=O)CNC(=O)[C@H](CCC(=O)O)NC(=O)[C@H](C)NC(=O)[C@@H](NC(=O)[C@H](CCC(=O)O)NC(=O)[C@H](CCC(=O)O)NC(=O)[C@@H](NC(=O)CNC(=O)[C@H](CCCNC(=N)N)NC(=O)[C@@H](NC(=O)CCN)[C@@H](C)O)C(C)C)C(C)C)C(C)C)C(C)C)C(=O)N[C@@H](CCCNC(=N)N)C(=O)N[C@@H](CCCNC(=N)N)C(=O)N[C@@H](CCCNC(=N)N)C(=O)NCC(=O)N[C@@H](CC(N)=O)C(=O)O [19-residue peptide] (H-[βAla]TRGVEEVAEGVVLLRRRGN-OH; N-terminus and C-terminus assumed)
displacement of tracer Fl-SLF from FKBP [14]: dose-dependent decrease in polarization signal
